pIC50: −log10 of the molar value. Activity calls are given as the source filed them. The rule behind the calls is not given here.
Columns and labels:
Mus musculus [1] = assay: Toxicity in NOD/SCID mouse xenografted with human MIAPaCa2 cells assessed as lethargy at 5 mg/kg, ip administered 5 times a week until day 44; type: organism-based; conditions: in vivo
In short: (§1)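 Subcutaneous flank MIA PaCa-2 xenografts (2.0×10^6 cells) in 6-week NOD/SCID mice, randomized at 65 mm3 (n=5/group: vehicle or drug). Dosed ip in 5% DMSO/60% propylene glycol/35% saline, five days on/two off, to day 44. Body weight tracked and mice watched for weakness, weight loss or lethargy; mean ± SEM.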

PANC-1 = assay: Cytotoxicity against human PANC1 cells assessed as decrease in cell proliferation after 72 hrs by MTT assay; type: functional, cell-based; conditions: PANC-1, 72 h
In short: (§2)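 MTT assay. Cells (3000–8000/well) attached overnight in RPMI1640 with 10% FBS; the GR line was kept with 200 nM gemcitabine. Serial dilutions (30 nM–10 μM for most lines) were applied for 72 h. MTT was added at a final 300 μg/mL for 3 h at 37°C, formazan was dissolved in DMSO and A570 read. Inhibition = (1 − OD treated/OD control) × 100. IC50 given as mean ± SD, three independent experiments.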

MIA PaCa-2 [2] = assay: Cytotoxicity against human MIAPaCa2 cells assessed as decrease in cell proliferation after 72 hrs by MTT assay; type: functional, cell-based; in short: as §2
BXPC-3 = assay: Induction of reactive oxygen species generation in human BxPC3 cells assessed as upregulation of NQO1 expression at 2 uM after 4 to 24 hrs by Western blot analysis; type: functional, cell-based
In short: (§3)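 Immunoblotting. Cells (4×10^5) in 60 mm dishes were treated, lysed 30 min at 4°C and quantified by BCA. 40 μg protein was run on SDS-PAGE and transferred to PVDF. Primary antibodies (1:1000) incubated overnight at 4°C, then Dylight 800 secondary, with fluorescent scanning. Bands were normalized to GAPDH or actin loading controls. Mean ± SD, three independent experiments, Student's t-test.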

MIA PaCa-2 [3] = assay: Inhibition of mtDNA transcription from LSP promoter in human MIAPaCa2 cells at 5 times IC50 after 4 hrs by Bru-seq analysis; type: functional, cell-based
In short: (§4)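 Nascent RNA sequencing (Bru-seq): 4×10^6 MIA PaCa-2 cells seeded in 10 cm dishes, treated next day for 4 h with drug or DMSO. Bromouridine (2 mM final) added for the last 30 min. Total RNA taken in TRIZOL; labeled RNA immunocaptured, converted to cDNA libraries and deep sequenced. Signal compared with DMSO-treated cells.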

MIA PaCa-2 [4] = assay: Downregulation of Sp1 gene expression in human MIAPaCa2 cells at IC50 to 5 times IC50 after 4 hrs by Bru-seq analysis; type: functional, cell-based
Mus musculus [5] = assay: Induction of unfolded protein response in tumor of NOD/SCID mouse xenografted with MIAPaCa2 cells assessed as upregulation of CHOP expression at 5 mg/kg, ip administered 5 times a week until day 44 by Western blot method; type: functional, organism-based
In short: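 Dosed ip in 5% DMSO/60% propylene glycol/35% saline, five days on/two off, until day 44, versus vehicle. Tumor lysates immunoblotted with primary antibodies, Dylight 800 secondary, fluorescent scan.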

[6] = Induction of compound colloidal behavior
Mus musculus [7] = assay: Toxicity in NOD/SCID mouse xenografted with human MIAPaCa2 cells assessed as weakness at 5 mg/kg, ip administered 5 times a week until day 44; type: organism-based; conditions: in vivo; in short: as §1
Mus musculus [8] = assay: Induction of reactive oxygen species generation in tumor of NOD/SCID mouse xenografted with MIAPaCa2 cells assessed as upregulation of HO-1 expression at 5 mg/kg, ip administered 5 times a week until day 44 by Western blot method; type: functional, organism-based
MIA PaCa-2 [9] = assay: Downregulation of Sp4 gene expression in human MIAPaCa2 cells at IC50 to 5 times IC50 after 4 hrs by Bru-seq analysis; type: functional, cell-based
MIA PaCa-2 [10] = assay: Induction of unfolded protein response in human MIAPaCa2 cells assessed as upregulation of DDIT3 gene expression after 4 hrs by Bru-seq analysis; type: functional, cell-based
Mus musculus [11] = assay: Toxicity in NOD/SCID mouse xenografted with human MIAPaCa2 cells assessed as body weight loss at 5 mg/kg, ip administered 5 times a week co-administered with gemcitabine at 15 mg/kg administered once a week for 48 days; type: organism-based; conditions: in vivo, 1152 h
In short: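 MIA PaCa-2 xenografted NOD/SCID mice randomized at 75 mm3 into vehicle (n=4), single-agent (n=3 each) and combination (n=3) arms. Drug given at 5 mg/kg five times a week, gemcitabine at 15 mg/kg once a week, over a 48-day period. Body weight followed; mean ± SEM.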

MIA PaCa-2 [12] = assay: Antitumor activity against human MIAPaCa2 cells xenografted in NOD/SCID mouse assessed as tumor volume at 5 mg/kg, ip administered 5 times a week co-administered with gemcitabine at 15 mg/kg administered once a week for 48 days (reference value: 1503 +/- 189 mm'3); type: functional
In short: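 MIA PaCa-2 subcutaneous xenografts in NOD/SCID mice, randomized at 75 mm3. Test agent was given at 5 mg/kg five times a week. Gemcitabine was given at 15 mg/kg either once weekly for 48 days or twice weekly for 15 days. Groups were n=3–4. Tumor volume was measured by caliper, given as mean ± SEM, and compared by unpaired t test.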

[13] = Induction of compound aggregation
MIA PaCa-2 [14] = assay: Induction of unfolded protein response in human MIAPaCa2 cells assessed as upregulation of GRP78 expression at 2 uM by Western blot analysis; type: functional, cell-based; conditions: TDE = time-dependent effect; in short: as §3
MIA PaCa-2 [15] = assay: Induction of unfolded protein response in human MIAPaCa2 cells assessed as upregulation of HSPA5 gene expression after 4 hrs by Bru-seq analysis; type: functional, cell-based; in short: as §4
MIA PaCa-2 [16] = assay: Inhibition of mtDNA transcription from HSP1 promoter in human MIAPaCa2 cells at 5 times IC50 after 4 hrs by Bru-seq analysis; type: functional, cell-based; in short: as §4
MIA PaCa-2 [17] = assay: Antitumor activity against human MIAPaCa2 cells xenografted in NOD/SCID mouse assessed as tumor volume at 5 mg/kg, ip administered 5 times a week until day 44 (reference value: 1291 +/- 168 mm'3); type: functional
MIA PaCa-2 [18] = assay: Induction of reactive oxygen species generation in human MIAPaCa2 cells at 1.1 to 10 uM after 24 hrs in presence of NAC by H2DCFDA reactivity assay; type: functional, cell-based
In short: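 H2DCFDA assay. Trypsinized MIA PaCa-2 cells in suspension were loaded with 20 μM H2DCFDA for 30 min at 37°C, washed and plated at 20,000/well. After 30 min they were treated with compound at 10, 3.3 or 1.1 μM. Fluorescence was read at 493/523 nm over time. DMSO basal and unstained controls were included. NAC pretreatment, where used, was 5 mM for 30 min. Duplicates, three independent experiments.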

Mus musculus [19] = assay: Toxicity in NOD/SCID mouse xenografted with human MIAPaCa2 cells assessed as microscopic changes in lung at 5 mg/kg, ip administered 5 times a week until day 44 by hematoxylin and eosin staining-based inverted microscopic method; type: organism-based; conditions: in vivo
In short: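 Necropsy after the 44-day ip course in MIA PaCa-2 xenograft-bearing NOD/SCID mice: heart, kidney, liver, lung, spleen and pancreas fixed in 10% neutral buffered formalin, paraffin-embedded, sectioned and stained with hematoxylin and eosin. Sections examined by inverted microscope at 20X, compared with vehicle-treated animals.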

## O=C1C(Nc2ccc(-c3ccccc3)cc2)=CC(=O)c2ncncc21
Mus musculus [1]
  Activity: Non-Toxic
PANC-1
  pIC50: 6.40
MIA PaCa-2 [2]
  Activity: Dose-dependent effect
MIA PaCa-2 [2]; MIA PaCa-2, 72 h
  pIC50: 6.05
BXPC-3
  Activity: inactive
MIA PaCa-2 [3]
  inhibition: Active
MIA PaCa-2 [4]
  Activity: inactive
Mus musculus [5]
  Activity: Active
[6]
  Activity: Active
Mus musculus [7]
  Activity: Non-Toxic
Mus musculus [8]
  Activity: Active
MIA PaCa-2 [9]
  Activity: inactive
MIA PaCa-2 [10]
  Activity: Dose-dependent effect
Mus musculus [11]
  Activity: Non-Toxic
MIA PaCa-2 [12]
  Activity: 163 mm3
[13]
  Activity: Active
MIA PaCa-2 [14]
  Activity: Tde
MIA PaCa-2 [15]
  Activity: Dose-dependent effect
MIA PaCa-2 [16]
  inhibition: inactive
MIA PaCa-2 [17]
  Activity: 308 mm3
MIA PaCa-2 [18]
  Activity: inactive
Mus musculus [19]
  Activity: Non-Toxic
